Hits are enriched below; roughly 2.9% of the tested compounds scored in any of these assays.
MC4R ag barr = MC4R agonists recruiting beta-arrestin, primary screen, cell-based, luminescence, agonist arm of biased-ligand search. Melanocortin receptor 4 (Homo sapiens), P32245. U2OS MC4R beta-arrestin complementation; percent of melanotan II response, DMSO zero. activation, % at 8.9 µM. 360,000 tested, 0.98% active. AID 540308, 2011;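 active means activation above a per-plate cutoff, the mean activation of sample wells on that plate plus 3 SD, cut at about 8% in these data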
Target sequence (P32245 whole entry, looked up): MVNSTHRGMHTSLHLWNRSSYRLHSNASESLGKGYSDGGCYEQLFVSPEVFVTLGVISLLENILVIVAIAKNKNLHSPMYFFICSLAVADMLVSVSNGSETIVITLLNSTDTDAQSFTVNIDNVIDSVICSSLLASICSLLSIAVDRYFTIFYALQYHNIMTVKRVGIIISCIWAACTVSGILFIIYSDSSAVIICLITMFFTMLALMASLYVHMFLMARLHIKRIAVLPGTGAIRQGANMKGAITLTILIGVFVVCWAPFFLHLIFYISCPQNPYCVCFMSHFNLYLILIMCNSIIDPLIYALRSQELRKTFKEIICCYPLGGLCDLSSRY
TAG inh = inhibitors of triacylglycerol accumulation, primary screen, cell-based, uHTS, fluorescence, H9c2. H9c2 cells, Nile Red lipid (TAG) fluorescence; cells loaded with 200 µM oleic acid. inhibition, % at 12.5 µM. 230,000 tested, 0.66% active;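 active means pattern-corrected inhibition of lipid staining of at least 50% with the nuclear-stain viability signal not falling by more than 50%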
Efflux pump mplx = inhibitors of Candida efflux pumps in yeast, primary screen, S. cerevisiae, Nile Red, multiplex | S. cerevisiae Candida pump triplex | inhibition, % at 10 µM | 330,000 tested, 0.44% active | AID 485275, 2010;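 active means plate passing quality check with inhibition over a set limit, or well fluorescence over plate mean plus 4 SD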;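 further: Nile Red retained in pooled yeast measured as flow cytometry median fluorescence; higher means more Nile Red kept so more efflux inhibition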
MC4R antag cAMP = MC4R antagonists of cAMP signaling, primary screen, cell-based, TR-FRET, antagonist arm of biased-ligand search; Melanocortin receptor 4 (Homo sapiens), P32245; MC4R-expressing cells, MTII-stimulated cAMP, LANCE TR-FRET; inhibition, % at 6.5 µM; 360,000 tested, 0.48% active; AID 540295, 2011;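 active means inhibition above its plate's cutoff, the mean of tested wells on that plate plus 3 SD, cut at about 29% in these data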
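Test system: U2OS cells stably expressing human melanocortin 4 receptor (MC4R); also added: Melanotan II challenge; compound: 6.5 µM single dose; timing: 30-min compound preincubation, 1-h Melanotan II challenge, 1-h detection, room temperature; signal: Eu-cAMP/anti-cAMP TR-FRET, emission 671 nm; repeats: one well per compound, no replicates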
Calb FLC = C. albicans growth inhibition with fluconazole, primary screen, CaCi-2 strain, Alamar Blue fluorescence | C. albicans CaCi-2 + fluconazole, 48 h | growth inhibition, % (test concentration not listed) | 300,000 tested, 0.57% active | AID 1979, 2009;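 active means growth inhibition above about 58% in most replicates, limit read from the data, passing the limit was not always enough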;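 further: all wells also contain fluconazole at 8 µg/ml as a sub-toxic cotreatment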
GalR3 antagonist = GalR3 antagonists in HEK293 cells, primary screen, cell-based, fluorescence readout; Galanin receptor type 3 (Homo sapiens), O60755; inhibition, % at 3 µM; 360,000 tested, 0.44% active; HEK293 GalR3-CNG cAMP membrane potential fluorescence; galR3 body fused to GalR1 C-terminus; AID 651719, 2012;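 active means inhibition above the screen-wide average plus 3 SD, cut at about 13% in these data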;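 further: forskolin and galanin both at EC90 stimulate the cells; cAMP rise reported by CNG channel membrane potential dye signal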
Target sequence (O60755 1-299 limits assumed): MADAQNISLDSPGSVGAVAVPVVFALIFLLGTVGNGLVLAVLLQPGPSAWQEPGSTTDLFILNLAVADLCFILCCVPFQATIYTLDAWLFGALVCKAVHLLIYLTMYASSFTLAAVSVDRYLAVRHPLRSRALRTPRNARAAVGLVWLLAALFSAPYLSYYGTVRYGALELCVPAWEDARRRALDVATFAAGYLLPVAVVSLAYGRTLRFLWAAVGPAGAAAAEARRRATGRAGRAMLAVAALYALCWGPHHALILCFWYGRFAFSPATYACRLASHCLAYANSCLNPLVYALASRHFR
cAMP nonselect = nonselective cAMP signaling inhibitors, parental cells, counter-screen for MC4R biased antagonist project, cell-based, TR-FRET, U2OS, forskolin, triplicate | shares compounds with MC4R antag cAMP | LANCE TR-FRET | inhibition, % at 6.5 µM | 1,600 tested, 26% active | AID 602193, 2012;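 active means mean inhibition over triplicates above the low-control well mean plus 3 SD, set per campaign, cut at about 13% in these data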;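 further: signal is single emission at 671 nm which falls as cellular cAMP rises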
MC4R cAMP antag = MC4R cAMP antagonists, retest, confirmation, cell-based, TR-FRET | shares compounds with MC4R antag cAMP | MC4R-expressing cells, MTII-stimulated cAMP | inhibition, % at 6.5 µM | 1,600 tested, 27% active; in the data active means inhibition above about 29%
Numbers stand for hits; . = inactive; / = no result given; + = active, no number.

SMILES	MC4R ag barr	TAG inh	Efflux pump mplx	MC4R antag cAMP	Calb FLC	GalR3 antagonist	cAMP nonselect	MC4R cAMP antag
Cc1ccc(Cl)cc1NC(=S)N1CCC(c2ccccc2)C1 (stereo not given)	.	.	.	30	.	.	.	.
COc1cccc(CC(=O)NCC2CCN(C(=O)C(=O)c3cccs3)CC2)c1	/	/	/	/	/	.	/	/
CCC(=NNS(=O)(=O)c1ccc(C)cc1)c1ccc(OC)c(C)c1	.	.	/	.	/	.	/	/
COc1cc(OC)c(NC(=O)NNC(=O)C(=O)NC2CC2)cc1Cl	/	/	/	/	/	.	/	/
CC(C)(C)n1ncc2c(=O)n(CC(=O)N3CCCC3)cnc21	.	.	.	.	.	.	/	/
O=C(O)CCC(=O)N1N=C(c2ccc(Br)cc2)CC1c1cccs1 (stereo not given)	.	.	.	30.0	.	.	.	.
Cc1ccc(C)c(S(=O)(=O)Nc2ccc3[nH]c(=O)[nH]c3c2)c1	.	/	.	.	.	.	/	/
CN(C)S(=O)(=O)c1ccc(N2CCCC2)c(C(=O)N2CCN(c3ccc([N+](=O)[O-])cc3)CC2)c1	.	.	.	33.6	.	.	.	.
COc1cccc(C(C(=O)NC(C)(C)C)N(Cc2ccc(F)cc2)C(=O)CCC(=O)Nc2cc(C)on2)c1OC (stereo not given)	.	/	.	30	.	.	.	.
CC(C)(C)NS(=O)(=O)c1ccc(NC(=O)c2cc(-c3ccccc3)nc3ccccc23)cc1	.	/	.	.	.	.	/	/
Cc1nc2ccccc2n1CCC(=O)O	.	.	.	.	.	.	/	/
Cn1c2ccccc2c2cc(/C=N/NC(=O)c3ccc(O)cc3O)ccc21	.	.	.	.	.	/	/	/
Cc1c2ccccc2cc[n+]1CCCS(=O)(=O)[O-]	.	/	.	.	.	.	/	/
O=C(c1ccc([N+](=O)[O-])cc1)N(Cc1ccc(Cl)cc1)N1C(=O)CCCC1=O	.	/	.	32	.	.	17	32
O=C(NCC1CCCO1)c1ccc2[nH]c3c(c2c1)CCCC3 (stereo not given)	.	.	/	.	/	.	/	/
CC(C)C[C@H]1CN(CCCC[C@H]2CNC(=O)C(=O)N2Cc2ccccc2)C(=O)C(=O)N1CCC1CCCCC1	/	/	/	/	/	.	/	/
N#CC1(NC(=O)Cn2ncc(Cl)c(Cl)c2=O)CCCCC1	.	.	.	35	/	.	25	37
CN(C(=O)c1cccc(NC(=O)Cc2ccc(NC(=O)C3CCCN(S(=O)(=O)c4cccc([N+](=O)[O-])c4)C3)cc2)c1)C1CCC1 (stereo not given)	.	.	/	.	/	.	/	/
CC(=O)c1cccc(NC(=O)CSc2nnc(-c3ccc(S(=O)(=O)N4CCCC4)cc3)o2)c1	.	/	.	.	.	.	/	/
Cc1ccc(-c2cc(NC=O)c3ncc(-c4cnn(C)c4)n3c2)cc1	.	.	/	.	/	.	/	/
O=C(NC(c1ccccc1)c1ccsc1)C1CCN(Cc2ccc(Oc3ccccc3)cc2)CC1 (stereo not given)	.	.	/	.	/	.	/	/
OCC[C@@H]1C[C@H](O)[C@@H](O)[C@@]2(OCCc3cc(C(F)(F)F)ccc32)O1	/	/	/	/	/	.	/	/
O=C(O)c1ccccc1-c1c2cc(I)c(=O)c(I)c-2oc2c(I)c(O)c(I)cc12	.	.	.	+	/	.	105	164
CCOC(=O)CSc1nnc(NC(=O)c2cccc([N+](=O)[O-])c2)s1	.	.	.	39	.	.	.	.
O=C(O)c1ccccc1Nc1cc(Cl)c2nonc2c1[N+](=O)[O-]	.	.	.	.	.	.	/	/
SMILES	MC4R ag barr	TAG inh	Efflux pump mplx	MC4R antag cAMP	Calb FLC	GalR3 antagonist	cAMP nonselect	MC4R cAMP antag
CC1CCN(C(=O)Cn2cnc3c(cnn3C(C)(C)C)c2=O)CC1	.	.	.	36.0	.	.	.	.
O=C(/C=C/c1ccccc1)c1ccc2c(c1)OCCCCO2	.	.	.	.	.	.	/	/
O=C(COc1ccc(Br)cc1Cl)c1ccc[nH]1	.	.	.	.	.	.	/	/
CCOc1cc(/C=C2\N=C(C)OC2=O)cc(Br)c1OCC(=O)OC	.	/	.	44.2	.	.	.	.
O=C1OCCC1Sc1nnc(-c2ccc(F)cc2)n1Cc1ccccc1 (stereo not given)	.	/	.	32.1	.	.	25.8	32.3
COCCNC(=O)C1CCCN(C(=O)/C=C/c2ccccc2)CC1 (stereo not given)	.	.	/	.	/	.	/	/
O=C(CCN1CCCC1Cc1ccccc1)c1ccc2c(c1)OCCO2 (stereo not given)	.	.	.	36	.	.	16	35
CCc1ccc(-c2nc3ccc(Br)cc3c(C(=O)O)c2C)s1	.	/	.	133	.	.	102	182
COc1ccc(S(=O)(=O)NC(=O)C2(C)CCN2C(=O)C2(c3ccccc3)CCCC2)cc1 (stereo not given)	.	.	/	.	/	.	/	/
O=C1OCCC1Sc1nc2ccccc2n1Cc1ccccc1 (stereo not given)	.	.	.	30.0	.	.	.	36.9
O=C1c2ccccc2NC(c2cc(Cl)cc(Cl)c2O)N1CCc1ccccn1 (stereo not given)	/	/	/	/	/	.	/	/
O=C(CCl)NNC(=O)c1c(O)c2ccccc2[nH]c1=O	.	.	.	31	.	.	.	.
COc1ccc(C2=NOC3(CC(=O)N(c4ccc(F)cc4)C3=O)C2)cc1 (stereo not given)	.	.	.	29	.	.	.	.
CCn1c(CC(=O)Nc2ccc(F)cc2)nnc1SCC(=O)Nc1nnc(C)s1	.	/	.	29.7	.	.	.	.
CC(C)n1nc(C(=O)Nc2nnc(C3CC3)s2)c2ccccc2c1=O	.	.	.	.	.	.	/	/
O=C(NCC(F)(F)F)c1cc2c(c(-c3cccc(-c4ccccc4F)c3)n1)[C@@H](CCO)N(C(=O)CC1CC1)C2	/	/	/	/	/	.	/	/
Cc1ccc(C)c(-c2cc(C(=O)Nc3cccc(C(=O)O)c3)c3ccccc3n2)c1	.	/	.	35	.	.	.	.
CC(=O)c1ccc(S(=O)(=O)NC2CCCCCCC2)cc1	.	/	.	34.5	.	.	.	.
COC(=O)c1c(NC(=O)CC2SCC(C(=O)OC)NC2=O)sc2c1CCCC2 (stereo not given)	.	/	.	29	.	.	.	32
O=c1sc(N2CCN(c3ccc(F)cc3)CC2)nc2ccsc12	.	.	.	+	.	/	.	.
O=C(N[C@H](Cc1ccccc1)C(=O)O)[C@H]1O[C@@H](n2ccc(=O)[nH]c2=O)[C@H](O)[C@@H]1O	/	/	/	/	/	.	/	/

Bioassay records (PubChem BioAssay)
